ATG4B inh: blocks human ATG4B protease cleavage of LC3 substrate. Q9Y4P1. actives 0.51% (n = 340,000). inhibition, % at 8.33 µM. ATG4B cleavage of LC3-PLA2, NBD-HPC fluorescence, 1 h; in the data active means inhibition above about 40%
Target sequence (Q9Y4P1 whole entry, looked up): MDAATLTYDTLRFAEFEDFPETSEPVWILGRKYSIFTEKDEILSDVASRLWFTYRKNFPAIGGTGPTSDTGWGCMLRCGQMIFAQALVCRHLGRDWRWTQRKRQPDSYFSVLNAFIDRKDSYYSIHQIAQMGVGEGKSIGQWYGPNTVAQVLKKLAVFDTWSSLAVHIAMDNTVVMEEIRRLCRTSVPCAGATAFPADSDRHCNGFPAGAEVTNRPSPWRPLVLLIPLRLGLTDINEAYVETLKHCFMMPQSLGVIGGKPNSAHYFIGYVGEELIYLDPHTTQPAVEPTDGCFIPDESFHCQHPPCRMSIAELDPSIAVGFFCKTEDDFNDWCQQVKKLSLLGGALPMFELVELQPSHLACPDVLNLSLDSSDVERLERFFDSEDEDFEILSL
NR3A LBD binder: modulators (binders) of human NR3A ligand-binding domain. actives 2.5% (n = 340,000). Tm shift relative to glycine control, % at 25 µM. NR3A LBD differential scanning fluorimetry, Tm shift; 0% = protein alone, 100% = glycine-bound protein;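 active means melting temperature shift of at least 10% of the positive control shift, at one fixed dose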
NadD inh: blocks S. aureus nicotinate mononucleotide adenylyltransferase. actives 0.78% (n = 360,000). inhibition, % at 20 µM. purified NadD enzyme, colorimetric absorbance read-out; in the data active means inhibition above about 26%
SENP1 inh: inhibitors of human SENP1 SUMO protease catalytic domain | inhibition, % at 10 µM | Q9P0U3 | recombinant SENP1 catalytic domain, CyPet-SUMO1-YPet FRET cleavage | AID 624204 | actives 0.21% (n = 360,000);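 active means inhibition at least 30% at 10 µM, raw YFP signal under a set limit, fluorescence ratio 0.5 to 1.5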
Target sequence (Q9P0U3 419-644 limits assumed): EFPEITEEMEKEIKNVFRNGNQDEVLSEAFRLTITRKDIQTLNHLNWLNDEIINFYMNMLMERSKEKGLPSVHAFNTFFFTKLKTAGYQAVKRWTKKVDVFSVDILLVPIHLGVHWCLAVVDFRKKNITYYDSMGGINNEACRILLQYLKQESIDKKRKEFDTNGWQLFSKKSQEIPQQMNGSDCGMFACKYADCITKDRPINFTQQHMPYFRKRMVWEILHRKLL
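Test system: human SENP1 catalytic domain; medium: Tris pH 8 buffer plus EDTA, NaCl, BME, BSA, NP40, catalase; incubation: 50 min reaction at room temperature; technique: FRET, CFP and YFP emission; controls: no-enzyme low control and enzyme-plus-DMSO high control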
UCH37 DUB inh: human UCH37 deubiquitinating enzyme inhibition. Q9Y5K5. purified proteasome/UCH37, Ub-AMC cleavage fluorescence. inhibition, % (concentration not given with the values). actives 0.33% (n = 330,000). AID 588478;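 active means mean inhibition over replicate wells above about 20%, limit read from the data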
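System: Proteasome-associated human UCH37 deubiquitinase; Input: 0.15 nM proteasome in added enzyme buffer; Also added: Ub-AMC substrate from 1 µM stock; Incubation: 30 min compound-proteasome preincubation then 25 min substrate reaction, room temperature; Detection: fluorescence, ex 355 nm, em 460 nm; Read-out: % inhibition of Ub-AMC cleavage fluorescence; Benchmarks: no-proteasome and no-compound wells.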
NadD inh conf: confirmation of Staphylococcus aureus NadD inhibitors. shares compounds with NadD inh. purified S. aureus NadD, colorimetric enzyme assay. inhibition, % at 20 µM. actives 13% (n = 2,000); in the data active means inhibition mostly above about 42%, no sharp cut-off; inactive means mostly below about 42%
A number is an active result; . = inactive; / = no result shown. Only some compounds are listed: those with a hit (about 3.6% of all), similar ones and a draw of the others.

SMILES	ATG4B inh	NR3A LBD binder	NadD inh	SENP1 inh	UCH37 DUB inh	NadD inh conf
COc1ccc2c3c(cccc13)N(C)N=C2C	.	.	52	.	.	.
COc1ccc(-c2cc(C(=O)Nc3ccc(S(=O)(=O)Nc4onc(C)c4C)cc3)c3ccccc3n2)cc1	.	.	29	.	.	66
CCOc1ccc(OCC(=O)Nc2ccc(OC)cc2)cc1	.	.	.	.	.	/
O=C(CON=Cc1ccccc1)Nc1c(F)c(F)c(F)c(F)c1F	/	/	/	/	.	/
COc1ccc(/C=C/C(=O)c2nc3ccccc3n2CC(=O)c2ccc(OC)cc2)cc1	.	.	30	.	.	.
Cc1ccc(C=NNC(=O)c2cc3c(ccc4ccccc43)o2)o1	/	/	/	/	.	/
CCc1ccc(C=Nn2cnnc2)cc1	/	/	/	/	.	/
Cc1ccc(C2(SCC(N)C(=O)O)c3ccccc3-c3ccccc32)cc1 (configuration not stated)	.	.	39	.	/	54
CN1CCc2c(sc(/N=C/c3c[nH]c4ccccc34)c2C(N)=O)C1	.	.	51	.	/	.
Nc1c(C(=O)N/N=C/c2ccccc2Cl)oc2nc(-c3ccccc3)cc(-c3ccco3)c12	.	.	31	.	/	.
Cc1ccc(Nc2nnc(SC/C(O)=C(\C#N)c3nc4ccccc4[nH]3)s2)c(C)c1	.	13	56	.	.	61
Cc1ccc(NS(=O)(=O)c2cc(NC(=O)c3ccc4c(c3)NC(=O)CS4)ccc2C)c(C)c1	.	22	34	.	.	.
Cc1ccc(/C=N/NC(=O)CSc2nc3ccccc3c(=O)n2-c2ccccc2C)s1	.	.	50	.	/	.
Cc1ccc(-c2cc(-c3ccccc3)c(C#N)c(N)n2)o1	.	.	41	.	.	.
O=C(O)c1cccc(-n2cccc2/C=C2/NC(=O)N(c3ccc(Cl)cc3)C2=O)c1	.	.	43	.	27	61
CCOc1ccc(N2C(=O)/C(=C\c3ccc(O)c(OC)c3)S(=O)(=O)C2c2cccc([N+](=O)[O-])c2)cc1 (configuration not stated)	.	10	43	.	.	62
Cc1cccc(C)c1-n1nnnc1C(c1ccnc2ccccc12)N(C)Cc1ccc(Cl)c(Cl)c1 (configuration not stated)	/	/	29	.	/	.
COc1cccc(C=Nn2c(C3CCCCC3)n[nH]c2=S)c1O	/	/	/	/	.	/
Cc1ccc(NC(=O)N(Cc2ccc3c(c2)OCO3)Cc2cc3cc4c(cc3[nH]c2=O)OCCO4)cc1	.	.	34	.	.	.
S=c1[nH]nc(COc2ccccc2)n1N=Cc1cccc(Cl)c1Cl	/	/	/	/	.	/
O=C(Nc1ccc(N2CCCC2)cc1)c1cc(Br)ccc1Cl	.	.	41	.	.	55
CCN(CC)c1ccc2cc(-c3nc4ccccc4[nH]3)c(=O)oc2c1	.	.	.	.	.	/
CC(=NNc1nc2ccccc2s1)c1cccs1	/	/	/	/	.	/
NC(=S)NN=Cc1ccccc1OCc1ccccc1	/	/	/	/	.	/
NC(=S)NN=Cc1ccccc1OCc1cccc(Cl)c1	/	/	/	/	.	/
SMILES	ATG4B inh	NR3A LBD binder	NadD inh	SENP1 inh	UCH37 DUB inh	NadD inh conf
CC1=C(C#N)C(C=NOCc2ccc(Cl)cc2)CC(=O)N1 (configuration not stated)	/	/	/	/	.	/
CCOc1ccc(-c2nnc(NC(=O)c3ccc(OCC(C)C)c(OC)c3)o2)cc1	.	.	37	.	.	.
C/C(C=NNC(=O)c1cccs1)=C/c1ccccc1	/	/	/	/	.	/
Cc1cccc(C(=O)Nc2ccc(C(=O)NN=Cc3ccc4c(c3)OCO4)cc2)c1	/	/	/	/	.	/
N#CC1=C(N)n2c(sc(=Cc3ccco3)c2=O)=C(C#N)C1c1ccco1 (configuration not stated)	/	/	/	/	.	/
O=C(NN=Cc1c[nH]c2ccccc12)c1ccc(Br)cc1	/	/	/	/	.	/
CCCCOc1cccc(C2/C(=C(\O)c3ccc4c(c3)OCCO4)C(=O)C(=O)N2CCN2CCOCC2)c1 (configuration not stated)	.	.	47	.	.	.
Cc1cc(C(=O)NN=Cc2cccc([N+](=O)[O-])c2)c(C)n1-c1ccccc1	/	/	/	/	.	/
Cc1ccc(CON=CC2=C(Cl)c3ccccc3CC2)cc1	/	/	/	/	.	/
O=C1OC(c2ccc(O)cc2)(c2ccc(O)cc2)c2ccccc21	.	.	.	.	.	/
Oc1ccccc1C=NN1CCCCC1	/	/	/	/	.	/
CCc1nnc(NC(=O)CSc2nc(-c3ccccc3)cc(-c3ccc(F)cc3)c2C#N)s1	.	.	44	.	.	.
Oc1ccc(C[C@H]2CN([C@@H](Cc3ccccc3)CN3CCCC3CN3C(=S)NC[C@@H]3Cc3ccccc3)C(=S)N2CCc2ccccc2)cc1 (some centres not stated)	/	/	37	.	/	.
N#Cc1ccccc1NC(=O)Nc1cccc(Cl)c1	.	.	.	.	.	/
N#C/C(=C/c1ccc(F)cc1)c1nnc(NC(=O)c2ccccc2)s1	.	.	36	.	.	.
CCn1c(C)nc2cc(C(=O)NN=Cc3ccccc3C)ccc21	/	/	/	/	.	/
O=C1c2ccccc2C(=O)N1CCc1c(-c2[nH]c3ccccc3c2CCN2C(=O)c3ccccc3C2=O)[nH]c2ccccc12	.	.	31	.	/	.
Cc1cc(C)cc(NC(=O)Cn2c(=O)oc3cc(S(=O)(=O)N4CC(C)CC(C)C4)ccc32)c1 (configuration not stated)	.	.	36	.	.	.
FC(F)(F)c1ccccc1Cc1c(-c2ccc(Cl)cc2)nc2c3ccccc3ccn12	/	/	33	.	/	.
O=C(NN=Cc1cccc(OC(=O)c2cccc(Br)c2)c1)c1ccncc1	/	/	/	/	.	/
Cc1ccc(C2(c3ccc(C)cc3)CC2C(=O)Nc2ccc([N+](=O)[O-])cc2O)cc1 (configuration not stated)	.	.	48	.	.	.
Cc1ccc(Cn2c(C(CO)Nc3nc(-c4ccc(Cl)c([N+](=O)[O-])c4)cs3)nc3ccccc32)cc1 (configuration not stated)	.	26	51	.	.	.

Source: PubChem (several laboratories)
